The source of these data is ChEMBL document CHEMBL1250436, “Evaluation of N-substitution in 6,7-benzomorphan compounds” (Bioorg Med Chem, 2010).

As a reminder, the Ki is the equilibrium dissociation constant of an inhibitor or competing ligand from its target. The low end stands for a stronger hold on the target, the high end for a looser hold on the target. In general, ED50 refers to the dose at which the effect has come halfway, by size or by number of responders. Broadly, the IC50 is the concentration that gives 50% inhibition.

The target of assay [1] is Mu-type opioid receptor (Rattus norvegicus, UniProt P33535). Description: Displacement of [3H]DAMGO from Sprague-Dawley rat mu opioid receptor by liquid scintillation counting.
Mu-type opioid receptor (Rattus norvegicus, UniProt P33535), sequence (P33535 whole entry): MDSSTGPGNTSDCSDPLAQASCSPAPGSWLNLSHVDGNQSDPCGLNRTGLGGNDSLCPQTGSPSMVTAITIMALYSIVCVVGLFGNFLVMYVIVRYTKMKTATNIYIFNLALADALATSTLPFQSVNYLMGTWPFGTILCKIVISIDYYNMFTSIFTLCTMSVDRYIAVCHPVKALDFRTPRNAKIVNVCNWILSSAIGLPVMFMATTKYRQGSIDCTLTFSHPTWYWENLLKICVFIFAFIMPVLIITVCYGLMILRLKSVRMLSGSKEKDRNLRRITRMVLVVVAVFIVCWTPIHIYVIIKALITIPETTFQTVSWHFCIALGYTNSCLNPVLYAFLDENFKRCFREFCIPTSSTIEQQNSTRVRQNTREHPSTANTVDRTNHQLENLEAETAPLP
The target of assay [2] is Delta-type opioid receptor (Rattus norvegicus, UniProt P33533). Description: Displacement of [3H]DPDPE from Sprague-Dawley rat delta opioid receptor by liquid scintillation counting. For orientation: Displacement assays read how much labelled ligand stays bound in the presence of the test substance.
Delta-type opioid receptor (Rattus norvegicus, UniProt P33533), sequence (P33533 whole entry): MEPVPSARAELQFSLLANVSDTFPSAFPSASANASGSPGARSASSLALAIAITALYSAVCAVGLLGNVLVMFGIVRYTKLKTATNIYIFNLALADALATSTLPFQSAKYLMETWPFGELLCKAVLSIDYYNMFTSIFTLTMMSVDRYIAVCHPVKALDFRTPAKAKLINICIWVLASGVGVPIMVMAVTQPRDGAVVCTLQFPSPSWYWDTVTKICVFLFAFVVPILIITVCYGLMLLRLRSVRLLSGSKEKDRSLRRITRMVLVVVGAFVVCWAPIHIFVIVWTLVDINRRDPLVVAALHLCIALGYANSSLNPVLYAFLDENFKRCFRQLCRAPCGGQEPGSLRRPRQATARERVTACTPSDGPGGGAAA
The target in assay [3] is Kappa-type opioid receptor (Cavia porcellus, UniProt P41144). Put plainly: Displacement of [3H]U69593 from […] kappa opioid receptor in guinea pig cerebella by liquid scintillation counting.
Kappa-type opioid receptor, sequence (P41144 whole entry): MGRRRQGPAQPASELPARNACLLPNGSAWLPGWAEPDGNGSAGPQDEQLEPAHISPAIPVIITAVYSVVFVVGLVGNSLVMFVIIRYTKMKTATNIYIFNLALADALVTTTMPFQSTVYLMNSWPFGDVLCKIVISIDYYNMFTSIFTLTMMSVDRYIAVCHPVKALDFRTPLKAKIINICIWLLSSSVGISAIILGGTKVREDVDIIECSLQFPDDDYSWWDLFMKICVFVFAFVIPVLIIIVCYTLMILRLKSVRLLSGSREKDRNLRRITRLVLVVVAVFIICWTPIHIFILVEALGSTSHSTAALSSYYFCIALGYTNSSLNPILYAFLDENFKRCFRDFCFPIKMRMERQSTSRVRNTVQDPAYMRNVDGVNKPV
A short description of assay [4]: Selectivity ratio of Ki for kappa opioid receptor in guinea pig cerebella to Ki for mu opioid receptor in Sprague-Dawley rat brain.
For assay [5], the species on record is Rattus norvegicus. Description: Selectivity ratio of Ki for delta opioid receptor in Sprague-Dawley rat brain to Ki for mu opioid receptor in Sprague-Dawley rat brain.
Assay [6] has as its system Rattus norvegicus. Description: Antinociceptive activity in sc dosed Sprague-Dawley rat assessed as thermal-stimulus-induced tail flick latency after 100 mins. The assay is classed as functional. In outline:
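Male Sprague–Dawley rats (180–200 g) habituated the day before. Radiant-heat IR on lower third of tail. Basal latency 3–4 s, mean of three readings 5 min apart. Cut-off 10 s. Compound given sc, and latencies read at 20, 40, 60, 80 and 100 min. Blinded. ED50 from linear regression of dose–effect, with 95% confidence limits.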
A general note: In hot-plate and tail-flick tests a longer latency is read as antinociception.

Assay [7] addresses T1, Mu-type opioid receptor (Homo sapiens, UniProt P35372). Description: Agonist activity at mu opioid expressed in HEK293 cells assessed as inhibition of forskolin-stimulated cAMP accumulation. The assay is classed as functional, cell-based. On the technique in general: cAMP levels reflect the balance of adenylyl cyclase and phosphodiesterase activity.
For assay [8], the target named is T2, Delta-type opioid receptor (Homo sapiens, UniProt P41143). Put plainly: Agonist activity at delta opioid expressed in HEK293 cells assessed as inhibition of forskolin-stimulated cAMP accumulation. The assay is classed as functional, cell-based.
T2 sequence (P41143 whole entry): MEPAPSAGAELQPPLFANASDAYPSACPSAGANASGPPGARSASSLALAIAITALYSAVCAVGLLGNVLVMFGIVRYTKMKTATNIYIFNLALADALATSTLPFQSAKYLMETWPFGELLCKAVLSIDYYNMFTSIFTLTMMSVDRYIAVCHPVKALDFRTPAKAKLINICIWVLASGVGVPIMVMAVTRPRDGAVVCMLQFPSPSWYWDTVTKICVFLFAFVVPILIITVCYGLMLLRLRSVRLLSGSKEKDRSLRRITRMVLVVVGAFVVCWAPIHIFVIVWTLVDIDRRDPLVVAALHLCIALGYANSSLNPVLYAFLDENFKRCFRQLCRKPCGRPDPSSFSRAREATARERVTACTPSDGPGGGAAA
The target in assay [9] is T1, Mu-type opioid receptor. Description: Agonist activity at mu opioid expressed in HEK293 cells assessed as inhibition of forskolin-stimulated cAMP accumulation at 1 pM to 10 uM relative to control. The assay is classed as functional, cell-based.
For assay [10], the target named is T2, Delta-type opioid receptor. Put plainly: Agonist activity at delta opioid expressed in HEK293 cells assessed as inhibition of forskolin-stimulated cAMP accumulation at 1 pM to 10 uM relative to control. The assay is classed as functional, cell-based.

T1 sequence (P35372 whole entry): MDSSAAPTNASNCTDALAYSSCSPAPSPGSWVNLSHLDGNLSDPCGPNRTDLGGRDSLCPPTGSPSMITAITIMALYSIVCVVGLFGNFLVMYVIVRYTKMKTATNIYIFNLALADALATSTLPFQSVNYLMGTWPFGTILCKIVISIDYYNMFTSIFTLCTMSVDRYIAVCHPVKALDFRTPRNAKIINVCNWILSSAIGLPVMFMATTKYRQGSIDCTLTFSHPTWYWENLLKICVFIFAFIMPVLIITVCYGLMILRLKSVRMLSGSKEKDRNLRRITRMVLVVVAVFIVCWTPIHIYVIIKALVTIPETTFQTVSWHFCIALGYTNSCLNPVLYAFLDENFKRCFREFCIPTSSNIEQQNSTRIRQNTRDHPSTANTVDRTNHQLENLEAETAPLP

As to `CCN(C(=O)CN1C[C@H](C)[C@@]2(C)C[C@H]1Cc1ccc(O)cc12)c1ccccc1`, the results for the Ki (on Mu-type opioid receptor [1]; in assay [2]; in [3]) were 1.12 µM, over 5 µM and 0.335 µM, respectively. Further, the Ratio Ki in [4] is 0.29; in the assay filed under Rattus norvegicus [5], over 4.4.

For the compound `CN1CC[C@]23c4c5ccc(O)c4O[C@H]2[C@@H](O)C=C[C@H]3[C@H]1C5` [MORPHINE], the 50% effective dose (ED50) in the assay with Rattus norvegicus [6] amounted to 2.7 mg/kg.

In the case of `C[C@@H](NC(=O)[C@@H](N)Cc1ccc(O)cc1)C(=O)NCC(=O)N(C)[C@@H](Cc1ccccc1)C(=O)NCCO` [DAMGO], the inhibition constant (Ki) in [2] was 2.67 µM; in assay [3], over 5 µM.

Turning to `C[C@H]1CN(CCC(=O)NC(C)(C)C)[C@@H]2Cc3ccc(O)cc3[C@]1(C)C2`, the Ki on Mu-type opioid receptor [1] was 0.372 µM; in [2], over 5 µM; in assay [3], 0.422 µM. Besides, the Ratio Ki in [4] was 1.1; in the assay listed under Rattus norvegicus [5], over 13.4.

As for `C[C@H]1CN(CCC(=O)NCc2ccccc2)[C@@H]2Cc3ccc(O)cc3[C@]1(C)C2`, the Ki is 0.105 µM on Mu-type opioid receptor [1], over 5 µM in [2] and 0.237 µM in [3]. Also, the Ratio Ki in [4] is 2.2; in the assay filed under Rattus norvegicus [5], over 47.6.

Turning to `C[C@H]1CN(CCC(=O)Nc2ccccc2)[C@@H]2Cc3ccc(O)cc3[C@]1(C)C2`, the inhibition constant Ki at Mu-type opioid receptor [1] turned out to be 0.00083 µM; in assay [2], 0.0291 µM; in assay [3] it was 0.11 µM. Also, the Ratio Ki in assay [4] came to 132; in the assay filed under Rattus norvegicus [5] it was 33.8. In addition, the IC50 stood at 0.0048 µM at Mu-type opioid receptor [7] and 0.012 µM in assay [8]. The Imax at Mu-type opioid receptor [9] is 73%; in assay [10], 83%. Moreover, in the assay on Rattus norvegicus [6], the ED50 stood at 2.03 mg/kg.

For `C[C@H]1CN(CC(=O)N(C)c2ccccc2)[C@@H]2Cc3ccc(O)cc3[C@]1(C)C2`, the inhibition constant Ki at Mu-type opioid receptor [1] is 1.37 µM; in assay [2], over 5 µM; in [3], 0.339 µM. The Ratio Ki in assay [4] is 0.24; in the assay filed under Rattus norvegicus [5], over 3.6.

On to `C[C@H]1CN(CCC(=O)NCC2CCCCC2)[C@@H]2Cc3ccc(O)cc3[C@]1(C)C2`, for which the inhibition constant Ki was 0.107 µM on Mu-type opioid receptor [1], over 5 µM in [2] and 0.134 µM in [3]. The Ratio Ki is 1.2 in assay [4] and over 46.7 in the assay listed under Rattus norvegicus [5].

As for `CCN(C(=O)CCN1C[C@H](C)[C@@]2(C)C[C@H]1Cc1ccc(O)cc12)c1ccccc1`, the Ki is 0.136 µM on Mu-type opioid receptor [1], over 5 µM in assay [2] and 0.07 µM in assay [3]. Also, the Ratio Ki in [4] is 0.51; in the assay listed under Rattus norvegicus [5], over 36.7.

For `C[C@H]1CN(CCC(=O)NC2CCCCC2)[C@@H]2Cc3ccc(O)cc3[C@]1(C)C2`, the figures for the Ki (on Mu-type opioid receptor [1]; in assay [2]; in assay [3]) were 0.056 µM, over 5 µM and 0.501 µM, respectively. Moreover, the Ratio Ki in assay [4] was 8.9; in the assay filed under Rattus norvegicus [5], over 89.2.

Consider `C[C@H]1CN(CCC(=O)N(C)c2ccccc2)[C@@H]2Cc3ccc(O)cc3[C@]1(C)C2`, for which the Ki was 0.065 µM on Mu-type opioid receptor [1], over 5 µM in [2] and 0.261 µM in assay [3]. Moreover, the Ratio Ki in assay [4] was 4; in the assay listed under Rattus norvegicus [5] it was over 76.9.

As to `C[C@H]1CN(CC(=O)NC2CCCCC2)[C@@H]2Cc3ccc(O)cc3[C@]1(C)C2`, the Ki on Mu-type opioid receptor [1] is 2.93 µM; in [2], over 5 µM; in [3], 0.612 µM. In addition, the Ratio Ki in assay [4] is 0.2; in the assay listed under Rattus norvegicus [5] it was over 1.7.

As to `C[C@H]1CN(CC(=O)Nc2ccccc2)[C@@H]2Cc3ccc(O)cc3[C@]1(C)C2`, the values for the inhibitory constant (Ki) (on Mu-type opioid receptor [1]; in assay [2]; in [3]) were 0.722 µM, over 5 µM and over 5 µM, respectively. Moreover, the Ratio Ki (in [4]; in the assay listed under Rattus norvegicus [5]) was over 6.9 each time.
